Screens from PubChem BioAssay.
An excerpt weighted towards active compounds, which were near 2.1% of everything screened.
CXCR6 block = CXCR6 receptor inhibitors, primary screen, cell-based, beta-arrestin, luminescence, CHO-K1 PathHunter, 1536-well | hit rate 0.36% among 360,000 | AID 602244, 2012 | C-X-C chemokine receptor type 6 (Homo sapiens), O00574 | inhibition, % at 20 µM; in the data active means inhibition above about 34%, passing the limit was not always enough;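 further: antagonist mode with CXCL16 agonist at 10 nM final; 0% = 10 nM CXCL16 with DMSO and 100% = unstimulated wells without agonist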
EBI2 antag = EBI2 receptor antagonists, beta-arrestin recruitment, primary screen, cell-based, luminescence, 7a,25-OHC stimulation, uHTS; G-protein coupled receptor 183 (Homo sapiens), P32249; hit rate 0.81% among 360,000; 7a,25-OHC stimulated; AID 651636, 2012; inhibition, % at 5 µM; in the data active means inhibition above about 38%;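 further: enzyme fragment complementation signal reports receptor beta-arrestin coupling in cells; 0% = agonist plus DMSO wells and 100% = wells without agonist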
APJ antagonist = antagonists of human apelin receptor APJ, primary screen, CHO-K1 cells, beta-arrestin complementation, luminescence; P35414; inhibition, % at 20 µM; hit rate 0.32% among 330,000; AID 2521, 2010;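 active means inhibition above about 40% at 20 µM, limit read from the data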;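 further: cells challenged with 10 nM apelin-13 agonist together with compound; plate controls were apelin-13 plus DMSO wells for no effect and DMSO wells lacking apelin-13 for full effect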
CCR6 antagonist = CCR6 receptor antagonists, primary screen, cell-based, CHO-K1, luminescence, beta-arrestin, uHTS; hit rate 0.49% among 340,000; inhibition, % at 20 µM; CHO-K1 CCR6 PathHunter beta-arrestin, CCL20-stimulated;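 active means compounds whose inhibition of the agonist-driven luminescence signal at 20 µM reaches about 50%, limit read from the data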;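 further: cells stimulated with CCL20 at 14 nM final; plate controls were DMSO with CCL20 for no effect and DMSO without agonist for full effect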
HTR2A ag = mouse Htr2a agonists via beta-arrestin recruitment, primary screen, cell-based, luminescence; activation, % at 7.6 µM; 5-hydroxytryptamine receptor 2A (Mus musculus), P35363; hit rate 0.66% among 360,000; AID 624169, 2012; CHO-K1 mHTR2A beta-arrestin complementation; percent of 30 µM serotonin response;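 active means activation above a run cutoff, the mean activation of all tested compounds plus 3 SD, cut at about 14% in these data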;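 further: 0% = plate median of compound wells and 100% = 30 µM serotonin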
Target sequence (P35363 whole entry, looked up): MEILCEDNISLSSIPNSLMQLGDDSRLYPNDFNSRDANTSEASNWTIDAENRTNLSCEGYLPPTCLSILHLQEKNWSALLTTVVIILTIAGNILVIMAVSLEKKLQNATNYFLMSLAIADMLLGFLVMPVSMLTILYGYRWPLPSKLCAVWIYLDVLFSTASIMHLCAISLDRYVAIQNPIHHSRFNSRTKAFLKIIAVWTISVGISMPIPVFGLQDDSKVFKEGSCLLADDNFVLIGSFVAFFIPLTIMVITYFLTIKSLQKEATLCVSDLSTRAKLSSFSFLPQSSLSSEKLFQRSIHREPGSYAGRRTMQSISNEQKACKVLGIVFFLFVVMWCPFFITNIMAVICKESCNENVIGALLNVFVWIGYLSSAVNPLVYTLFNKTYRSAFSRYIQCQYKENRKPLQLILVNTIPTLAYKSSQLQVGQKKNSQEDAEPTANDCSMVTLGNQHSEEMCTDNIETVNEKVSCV
APJ agonist = agonists of human apelin receptor APJ, primary screen, CHO-K1 cells, PathHunter beta-arrestin, luminescence | P35414 | 0% DMSO wells, 100% apelin | activation, % at 20 µM | hit rate 0.11% among 330,000 | AID 2520, 2010;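 active means activation more than six SD over the plate average, tested at 20 µM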;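 further: 0% = DMSO alone and 100% = apelin-13 at 10 nM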
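Assay system – PathHunter CHO-K1 APJ (AGTRL-1) beta-arrestin reporter cells · Compound – one dose, 20 µM compound, 1% DMSO · Timing – compound 90 min 25 °C, reagent 1 h · Measured by – luminescence from split beta-galactosidase complementation, Galacton Star/Emerald II substrate · Measure – beta-arrestin recruitment to APJ as agonist activity, luminescent signal · Benchmarks – DMSO vs Apelin-13 10 nM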
EBI2 conf = EBI2 antagonist hit retest, beta-arrestin, confirmation, cell-based, single concentration, luminescence, 7a,25-OHC stimulation; shares compounds with EBI2 antag; 7a,25-OHC antagonism; inhibition, % at 5 µM; hit rate 29% among 2,400; AID 651997, 2013;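 active means inhibition of at least 50%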
EBI2 agonist = EBI2 agonist activity of antagonist hits, confirmation, counter-screen for EBI2 antagonist project, cell-based, single concentration, agonist mode, luminescence | shares compounds with EBI2 antag | EBI2-expressing cells, 60 min; 0% vehicle, 100% 7α,25-dihydroxycholesterol control | activation, % at 5 µM | 2,400 tested, under 10 active;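 active means activation of at least 50%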
bGal cs = E. coli beta-galactosidase enzyme inhibition, confirmation, counter-screen for EBI2 antagonist project, biochemical, luminescence, single concentration; shares compounds with EBI2 antag; purified beta-galactosidase, luminescent Galacton Star, 15 min; inhibition, % at 5 µM; hit rate 1% among 2,400; AID 652176, 2013;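 active means replicate-average signal at least 3 plate SD below neutral wells, shown as high inhibition, flagging enzyme-inhibiting false positives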;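 further: 0% = DMSO wells with enzyme and 100% = wells lacking enzyme; higher means stronger loss of beta-gal luminescence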
An asterisk follows results filed as active; x = no result given.

SMILES	CXCR6 block	EBI2 antag	APJ antagonist	CCR6 antagonist	HTR2A ag	APJ agonist	EBI2 conf	EBI2 agonist	bGal cs
Cc1cc2nc(-c3ccc(SCC(=O)Nc4nccs4)nc3)[nH]c2cc1C	-7.0	54.6*	x	8.2	0.8	x	45.0	-0.3	-11.4
O=C(C[C@@H]1C/C=C\CCCC(=O)OC[C@@H]2CCCN2C1=O)NCCO	-24.7	-4.2	21.1	1.2	8.8	0.0	x	x	x
COc1ccc(C2N(c3ccc(C)cc3)CCN2c2ccc(C)cc2)cc1O	1.6	73.5*	-2.8	5.1	-0.2	-2.6	15.3	0.7	4.0
CSc1ccc(CNC(=O)C2CCC(=O)N(CCc3ccc(Cl)cc3)C2)cc1 (stereo unspecified)	1.3	50.0*	x	x	5.0	x	21.1	-0.9	-17.9
COC(=O)CCSc1cc(NCCOC(C)=O)c([N+](=O)[O-])c2nonc12	26.7	2.2	20.9	32.7	1.3	-3.4	x	x	x
OC(COc1ccccc1)CN1CCN(C(c2ccccc2)c2ccccc2)CC1 (stereo unspecified)	5.4	59.5*	-0.8	3.9	-8.2	0.3	22.0	-0.4	-7.9
COC(=O)c1cnn(-c2ccccc2)c1-n1cccc1C=O	1.8	1.8	4.9	11.9	7.7	0.5	x	x	x
CCN(C(=O)C(C)N1C(=O)/C(=C/c2cccs2)SC1=S)C1CCS(=O)(=O)C1 (stereo unspecified)	-3.8	6.8	0.4	16.1	0.5	12.5	x	x	x
Cc1coc2c(C)c3oc(=O)c(CCC(=O)N[C@H](C(=O)O)C(C)C)c(C)c3cc12	4.0	-0.6	x	x	5.8	x	x	x	x
CCOCCCNS(=O)(=O)c1ccc(NC(=O)C2CC(=O)N(c3ccc(C)cc3)C2)cc1 (stereo unspecified)	-4.5	65.0*	2.9	20.2	-3.0	-1.8	39.0	-1.6	-11.6
COc1ccc(N(CC(=O)NCCSc2ccc(C)cc2)S(=O)(=O)c2ccccc2)c(OC)c1	1.3	81.2*	5.2	1.2	-4.8	4.7	46.5	1.0	1.8
CCOC(=O)c1ccccc1NC(=O)CSc1nnc(COc2ccccc2)n1CC	1.0	4.2	-13.2	10.1	-0.8	-2.3	x	x	x
O=C(O)C(Cc1ccccc1)N1C(=O)C2C3CCC(C3)C2C1=O (stereo unspecified)	1.9	-7.0	x	x	6.1	x	x	x	x
N#Cc1nc(COc2ccc(Br)cc2)oc1N1CCN(Cc2ccccc2)CC1	-0.4	43.1*	x	15.1	13.0	x	15.0	-1.1	-7.0
O=C(COc1ccc(Cl)cc1)N1CCN(C(=O)c2ccccc2F)CC1	6.1	81.6*	-5.9	7.5	-1.6	-3.2	49.9	1.7	6.1
COc1cc(/C=C/C(=O)NCC2CCCCC2)cc(OC)c1OC	10.4	51.7*	-28.3	3.7	-2.1	1.8	40.2	-1.5	-19.3
Cc1ccc(C)c(S(=O)(=O)N2CCN(C(=O)CCc3nc4ccccc4c(=O)[nH]3)CC2)c1	-2.7	3.0	-4.8	9.8	-3.6	-2.8	x	x	x
CNC(=O)c1sc(SC)cc1-c1ccc(Cl)cc1	2.0	50.3*	11.2	6.7	0.5	1.8	37.4	1.5	5.3
CCN(CC)c1ccc(NC(=S)NCC2CCCO2)cc1 (stereo unspecified)	-1.7	4.4	3.2	9.3	-2.9	-2.3	x	x	x
C[C@@H]1CN([C@H](C)CO)C(=O)CCCn2nncc2CO[C@@H]1CN(C)S(=O)(=O)c1cccc(F)c1	3.9	55.9*	x	x	3.4	x	27.0	-0.5	5.2
COc1ccc(Nc2oc(COc3ccc(OC)cc3)nc2C#N)cc1	-6.1	52.0*	-14.6	13.7	-6.4	-0.1	19.6	-0.5	9.0
CCSC1(SCC)N=C(N)C2(C#N)C(c3ccccc3)NC3=C(CCC3)C12C#N (stereo unspecified)	6.9	0.3	-11.2	-15.0	-0.5	-4.1	x	x	x
O=C(c1ccccc1)N1CCN(CC(O)COc2ccc(Br)cc2)CC1 (stereo unspecified)	-8.5	71.0*	-16.5	-1.2	-7.1	0.8	44.1	-0.8	-12.3
O=C(c1cccc(NS(=O)(=O)c2ccccc2)c1)N1CCN(c2ccccc2)CC1	-9.1	-8.4	14.6	4.4	6.1	-3.9	x	x	x
COc1ccc(C(=O)N2CCN(S(=O)(=O)c3ccc(C)cc3C)CC2)cc1OC	-2.9	47.9*	13.4	-0.8	8.2	0.6	51.3*	1.9	7.2
SMILES	CXCR6 block	EBI2 antag	APJ antagonist	CCR6 antagonist	HTR2A ag	APJ agonist	EBI2 conf	EBI2 agonist	bGal cs
CCOc1cc2c(c3c1C(c1ccccc1)N(S(=O)(=O)c1ccc(C)cc1)C3)C(=O)C=CC2=O (stereo unspecified)	30.5	-2.3	x	x	-0.8	x	x	x	x
O=C(CCN1CCN(C(=O)c2ccco2)CC1)Nc1ccc(F)cc1	-6.0	1.7	8.3	-9.8	-1.8	-2.4	x	x	x
Cc1cc(C)c2c(c1C)C(=O)CCC2	-0.7	2.0	x	6.9	-4.4	x	x	x	x
CCCCn1c2ccc(F)cc2c2nnc(SCCN3CCCCC3)nc21	7.8	57.5*	5.7	5.7	-9.6	-2.3	32.6	0.1	10.7
COc1cc(C2N(c3ccccc3)CCN2c2ccccc2)ccc1OC(C)=O	-1.4	5.4	13.8	13.4	-0.5	0.4	x	x	x
CN1CCN(C(=O)/C=C/c2ccc(Cl)cc2)CC1	7.1	92.8*	15.1	-3.5	-1.3	-0.2	79.0*	4.2	4.6
O=C(N[C@H]1C/C=C\C[C@H](CC(=O)N(CCO)Cc2ccccc2)C(=O)NC[C@H](c2ccccc2)OC1=O)OCC1c2ccccc2-c2ccccc21	2.9	-0.1	9.8	18.4	-7.2	-2.5	x	x	x
Cn1c(CO)cnc1-c1ccccc1	0.4	-9.8	-11.2	-3.0	3.5	0.6	x	x	x
S=C(NCc1cccnc1)Nc1ccc(Oc2ccc(Cl)cc2)cc1	0.7	45.5*	-4.0	11.2	2.1	7.4	21.8	-1.8	-10.0
COc1ccc(OC)c(S(=O)(=O)N2CCN(CC(O)COc3ccccc3)CC2)c1 (stereo unspecified)	-3.4	46.3*	15.6	11.4	-6.2	-2.8	7.7	0.8	10.4
